The values below come from paper PMC5091360 (Science Advances, 2016).

As a reminder, the IC50 is the midpoint of a concentration-inhibition curve. Low readings indicate greater potency in that assay, high ones weaker potency in that assay.

For assay [1], the system named is FGF receptors. To be noted: cited from earlier work.
Assay [2] has as its system ERK1/2 pathway in lymphatic endothelial cells (LECs). Description: ERK1/2 phosphorylation in lymphatic endothelial cells. In kind it is cell-based, human. To be noted: growth factor 100 ng/ml, 10 min, 37°C, 1% DMSO, heparin 10 U/ml. The method in brief:
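Human dermal lymphatic microvascular endothelial cells were cultured overnight in EBM2 with 2% FBS, then starved 18 h in EBM2 with 0.2% BSA. They were stimulated with VEGF-A, VEGF-C or FGF-1, with or without test peptide or scrambled peptide (30 μg/ml). Lysates were immunoblotted for total and phospho-ERK1/2 using infrared-dye secondaries, and the phospho/total intensity ratio was taken. Two experiments were run; ANOVA with Tukey.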

For assay [3], the target named is T1, VEGFR-3 (Mus musculus, UniProt P35917).
T1 sequence (P35917 25-770): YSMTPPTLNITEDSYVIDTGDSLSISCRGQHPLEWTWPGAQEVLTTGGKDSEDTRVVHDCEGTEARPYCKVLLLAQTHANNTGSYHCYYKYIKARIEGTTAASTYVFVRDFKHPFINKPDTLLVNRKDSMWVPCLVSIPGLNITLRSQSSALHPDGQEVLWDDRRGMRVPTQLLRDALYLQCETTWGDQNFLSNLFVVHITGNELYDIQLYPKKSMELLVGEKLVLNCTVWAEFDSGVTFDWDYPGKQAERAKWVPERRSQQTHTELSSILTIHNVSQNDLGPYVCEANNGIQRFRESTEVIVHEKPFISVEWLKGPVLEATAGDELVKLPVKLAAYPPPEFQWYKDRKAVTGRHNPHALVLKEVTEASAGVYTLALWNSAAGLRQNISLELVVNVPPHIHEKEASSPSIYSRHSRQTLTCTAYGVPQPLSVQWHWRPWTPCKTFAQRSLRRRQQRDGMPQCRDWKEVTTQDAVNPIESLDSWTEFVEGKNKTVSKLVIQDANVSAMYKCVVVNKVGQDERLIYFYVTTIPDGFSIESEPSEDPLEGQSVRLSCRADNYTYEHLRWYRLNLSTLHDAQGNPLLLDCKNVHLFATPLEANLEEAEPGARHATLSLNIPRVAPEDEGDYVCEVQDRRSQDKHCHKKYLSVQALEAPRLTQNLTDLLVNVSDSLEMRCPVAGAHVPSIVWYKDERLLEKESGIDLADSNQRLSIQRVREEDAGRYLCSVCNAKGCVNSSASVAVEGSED
As to the kind of experiment: competition assay, binding of phage PCAIWF to immobilized VEGFR-3.

Assay [4] concerns mouse VEGFR-3. Description: phage binding assay, immobilized mouse VEGFR-3. As to conditions: 10^8 TU in 50 μl PBS, 2 hours, room temperature; control insertless phage Fd; colony count or phage-FLISA; triplicate plating.
Assay [5] has as its system human VEGFR-3. As to the kind of experiment: phage binding assay, immobilized human VEGFR-3. To be noted: 10^8 TU in 50 μl PBS, 2 hours, room temperature; control insertless phage Fd; colony count or phage-FLISA; triplicate plating.
In assay [6] the target is T2, recombinant IgD2 domain of human VEGFR-3 (human, UniProt P35916 136-229).
T2 sequence: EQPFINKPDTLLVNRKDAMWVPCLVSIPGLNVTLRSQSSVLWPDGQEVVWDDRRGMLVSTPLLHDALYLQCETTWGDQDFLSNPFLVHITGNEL
Description: ELISA. (In an ELISA, binding on a coated surface is turned into a signal by an enzyme label.)

In assay [7] the target is T3, recombinant IgD2-3 domains of human VEGFR-3 (human, UniProt P35916 136-332).
T3 sequence: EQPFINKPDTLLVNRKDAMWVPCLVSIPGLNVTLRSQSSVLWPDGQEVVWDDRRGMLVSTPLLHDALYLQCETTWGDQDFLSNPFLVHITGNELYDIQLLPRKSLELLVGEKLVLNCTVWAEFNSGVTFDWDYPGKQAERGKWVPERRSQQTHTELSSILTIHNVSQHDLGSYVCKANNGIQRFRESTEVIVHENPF
Description: ELISA.

Assay [8] concerns the target T4, human VEGFR-3 extracellular domain (Fc fusion) (human, UniProt P35916 25-775).
T4 sequence: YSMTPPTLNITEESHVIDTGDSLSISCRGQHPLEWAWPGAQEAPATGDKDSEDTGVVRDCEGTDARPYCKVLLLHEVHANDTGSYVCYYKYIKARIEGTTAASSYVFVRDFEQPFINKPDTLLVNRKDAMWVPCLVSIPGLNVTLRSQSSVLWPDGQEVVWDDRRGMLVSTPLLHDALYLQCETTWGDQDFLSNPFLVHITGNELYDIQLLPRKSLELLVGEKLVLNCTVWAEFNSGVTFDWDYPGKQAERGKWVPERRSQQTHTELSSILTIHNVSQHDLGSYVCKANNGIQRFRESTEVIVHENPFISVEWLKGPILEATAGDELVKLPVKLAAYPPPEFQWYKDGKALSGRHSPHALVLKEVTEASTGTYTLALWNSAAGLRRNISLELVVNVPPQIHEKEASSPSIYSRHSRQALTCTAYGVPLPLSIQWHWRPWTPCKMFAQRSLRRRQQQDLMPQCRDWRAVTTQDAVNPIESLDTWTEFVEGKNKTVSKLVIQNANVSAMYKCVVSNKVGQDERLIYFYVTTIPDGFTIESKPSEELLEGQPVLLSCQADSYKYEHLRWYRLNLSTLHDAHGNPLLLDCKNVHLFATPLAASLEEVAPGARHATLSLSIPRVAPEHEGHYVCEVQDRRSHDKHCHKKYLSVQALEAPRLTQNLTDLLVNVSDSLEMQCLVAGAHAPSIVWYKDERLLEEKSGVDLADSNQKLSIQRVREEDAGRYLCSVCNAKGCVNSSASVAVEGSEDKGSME
As to the kind of experiment: ELISA.

Assay [9] relates to human VEGFR-1. As to the kind of experiment: FLISA binding assay, NRP-2 to VEGFR-1. As to conditions: rat NRP-2, FLISA. In short, it runs like this:
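Human VEGFR-1 extracellular domain coated at 200 ng per well in PBS overnight at 4°C, then blocked with Odyssey blocking buffer. Wells incubated with NRP-1 or NRP-2 in PBS with 10% (v/v) DMSO and 10% blocking buffer, with or without peptide (100 μg/ml). Bound NRP detected with goat anti-NRP-1 or anti-NRP-2 serum (1:100), then IRDye 680LT anti-goat, by infrared scanning. Duplicate wells; ANOVA with Tukey.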

Assay [10] concerns the target T5, recombinant mouse VEGFR-3/Fc (mouse, UniProt P35917 25-770).
T5 sequence: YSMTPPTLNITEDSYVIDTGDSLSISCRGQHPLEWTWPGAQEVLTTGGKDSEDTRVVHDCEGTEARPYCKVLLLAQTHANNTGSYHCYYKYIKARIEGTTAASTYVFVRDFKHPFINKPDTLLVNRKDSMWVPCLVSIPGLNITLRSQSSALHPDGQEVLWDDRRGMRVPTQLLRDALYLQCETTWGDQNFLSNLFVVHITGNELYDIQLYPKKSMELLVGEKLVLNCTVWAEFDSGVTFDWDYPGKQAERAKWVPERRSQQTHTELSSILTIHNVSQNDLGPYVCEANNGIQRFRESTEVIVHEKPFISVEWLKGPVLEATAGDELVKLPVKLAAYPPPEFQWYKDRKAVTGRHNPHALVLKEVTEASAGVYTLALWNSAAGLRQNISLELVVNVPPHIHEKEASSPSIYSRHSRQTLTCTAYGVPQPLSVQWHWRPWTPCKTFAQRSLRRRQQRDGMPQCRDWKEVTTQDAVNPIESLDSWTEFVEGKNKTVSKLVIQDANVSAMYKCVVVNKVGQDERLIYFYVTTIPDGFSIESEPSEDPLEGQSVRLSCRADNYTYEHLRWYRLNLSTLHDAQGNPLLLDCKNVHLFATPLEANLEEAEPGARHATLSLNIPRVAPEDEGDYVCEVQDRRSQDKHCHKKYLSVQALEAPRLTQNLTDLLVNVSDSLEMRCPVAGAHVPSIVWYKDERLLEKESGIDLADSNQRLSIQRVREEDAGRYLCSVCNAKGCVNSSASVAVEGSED
Description: phage binding assay.

The target in assay [11] is T4, human VEGFR-3 extracellular domain (Fc …). Description: phage binding assay.
Assay [12] addresses human VEGFR-2 extracellular domain (Fc fusion) (human, UniProt P35968 20-764). As to the kind of experiment: ELISA.
The target of assay [13] is human VEGFR-1 extracellular domain (Fc fusion) (human, UniProt P17948 27-758). As to the kind of experiment: ELISA.

Ends that are not written are not given here.

Chain of human VEGFR-2 extracellular domain (Fc fusion) (P35968 20-764): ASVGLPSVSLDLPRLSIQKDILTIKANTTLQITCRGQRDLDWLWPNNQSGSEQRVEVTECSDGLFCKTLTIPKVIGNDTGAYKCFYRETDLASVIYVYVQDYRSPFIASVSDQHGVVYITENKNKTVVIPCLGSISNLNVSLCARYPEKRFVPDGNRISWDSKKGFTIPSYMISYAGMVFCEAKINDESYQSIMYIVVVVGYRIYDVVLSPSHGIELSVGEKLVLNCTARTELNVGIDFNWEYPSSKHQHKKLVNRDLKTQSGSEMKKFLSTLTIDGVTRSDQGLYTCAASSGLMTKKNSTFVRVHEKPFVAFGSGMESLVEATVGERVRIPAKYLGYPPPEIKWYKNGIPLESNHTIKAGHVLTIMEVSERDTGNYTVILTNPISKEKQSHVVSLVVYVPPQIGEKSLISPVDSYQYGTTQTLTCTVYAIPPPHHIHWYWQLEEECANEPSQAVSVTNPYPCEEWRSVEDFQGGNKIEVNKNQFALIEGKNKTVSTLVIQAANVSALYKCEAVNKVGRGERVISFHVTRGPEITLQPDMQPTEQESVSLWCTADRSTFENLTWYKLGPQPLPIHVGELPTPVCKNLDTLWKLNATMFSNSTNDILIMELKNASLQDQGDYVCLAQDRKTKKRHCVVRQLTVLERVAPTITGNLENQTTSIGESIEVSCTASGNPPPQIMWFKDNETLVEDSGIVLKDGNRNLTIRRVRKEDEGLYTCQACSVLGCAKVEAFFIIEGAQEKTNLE
Chain of human VEGFR-1 extracellular domain (Fc fusion) (P17948 27-758): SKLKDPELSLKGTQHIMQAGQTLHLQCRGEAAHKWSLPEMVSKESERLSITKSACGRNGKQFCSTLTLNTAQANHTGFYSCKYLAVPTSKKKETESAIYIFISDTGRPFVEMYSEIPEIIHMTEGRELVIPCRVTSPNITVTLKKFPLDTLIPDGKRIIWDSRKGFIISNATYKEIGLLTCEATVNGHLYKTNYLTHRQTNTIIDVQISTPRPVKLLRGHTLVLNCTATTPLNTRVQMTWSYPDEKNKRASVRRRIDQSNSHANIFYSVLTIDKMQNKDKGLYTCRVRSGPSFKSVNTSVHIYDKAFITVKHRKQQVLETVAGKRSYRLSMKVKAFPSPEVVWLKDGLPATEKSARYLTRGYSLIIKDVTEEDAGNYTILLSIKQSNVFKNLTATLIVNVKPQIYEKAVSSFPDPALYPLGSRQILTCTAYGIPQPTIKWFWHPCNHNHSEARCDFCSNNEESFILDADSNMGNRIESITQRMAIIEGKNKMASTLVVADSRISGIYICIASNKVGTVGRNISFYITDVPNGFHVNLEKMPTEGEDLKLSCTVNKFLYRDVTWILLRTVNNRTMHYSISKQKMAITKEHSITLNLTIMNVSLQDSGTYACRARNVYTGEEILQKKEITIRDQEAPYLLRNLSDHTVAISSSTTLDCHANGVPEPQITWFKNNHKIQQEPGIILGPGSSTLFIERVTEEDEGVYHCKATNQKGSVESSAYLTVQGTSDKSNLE

Take `COc1c(C)c(C(=O)c2ccc(N)c(C(=O)[O-])c2)n2ccccc12.[Na+]` [SSR128129E]: in assay [1], the “effect on FGF receptors” value was “binds to and prevents the activation of all four FGF receptors”; the “interaction with ligand-binding domain of the FGF receptors” value was “does not interact with the ligand-binding domain of the receptors”.

Turning to “FGF-1: fibroblast growth factor, recombinant human ligand”, the “phosphorylation of ERK1/2 upon growth factor stimulation” value in assay [2] is recorded as “phosphorylation of ERK1/2 increases”.

The molecule PSAIWF [PSAIWF] gave an IC50 in assay [3] of approximately 278 µM.

Regarding WVCSGG [phage WVCSGG], the “phage binding to mouse VEGFR-3” value in assay [4] is “both phages bound to mouse and human VEGFR-3”. Besides, in [5], the “phage binding to human VEGFR-3” value was “both phages bound to mouse and human VEGFR-3”.

Regarding PCAIWF [synthetic peptide PCAIWF], the binding result in assay [6], in [7] and in [8] was “binds” each time.

B1: NRP-2: neuropilin, co-receptor for VEGF; rat NRP-2 (protein)
chain: QQDPPCGGRLNSKDAGYITSPGYPQDYPSHQNCEWVVYAPEPNQKIVLNFNPHFEIEKHDCKYDFIEIRDGDSESADLLGKHCGNIAPPTIISSGSVLYIKFTSDYARQGAGFSLRYEIFKTGSEDCSKNFTSPNGTIESPGFPEKYPHNLDCTFTILAKPRMEIILQFLTFDLEHDPLQVGEGDCKYDWLDIWDGIPHVGPLIGKYCGTKTPSKLRSSTGILSLTFHTDMAVAKDGFSARYYLVHQEPPENFQCNAPLGMESGRIANEQISASSTFSDGRWTPQQSRLHGDDNGWTPNVDSNKEYLQVDLRFLTMLTAIATQGAISRETQKGYYVKSYKLEVSTNGEDWMVYRHGKNHKVFQANNDATELVLNKLHTPLLTRFIRIRPQTWHLGIALRLELFGCRVTDAPCSNMLGMLSGLIADTQISASSTREYLWSPSAARLVSSRSGWFPRNPQAQPGEEWLQVDLGTPKTVKGVIIQGARGGDSITAMEARAFVRKFKVSYSLNGKDWEYIQDPRTQQPKLFEGNMHYDTPDIRRFEPVPAQYVRVYPERWSPAGIGMRLEVLGCDWTDSKPTVETLGPTVKSEETTTPYPMDEDATECGENCSFEDDKDLQLPSGFNCNFDFPEETCGWMYDRAKWLQSTWISSANPNDRTFPDDKNFLKLQSDGGREGQFGRLISPPVHLPRSPVCMEFQYQAMGGHGVALQVVREARQESKLLWVIREDQGSEWKHGRIILPSYDMEYQIVFEGVIGKGRSGEISIDDIRISTDVPLENCMEPISAFAVDIPEIHGGEGYEDEIDDDYEGDWNNSSSTSGAGSPSSGKEKSWLYTLDP
Consider B1, for which the “NRP-2 binding to VEGFR-1” value in [9] is on record as “strong interaction”.

For the molecule PCAIWF [phage PCAIWF], the binding result in assay [6], in assay [7], in assay [10] and in assay [11] was “binds” throughout.

PSAIWF [synthetic peptide PSAIWF]: the binding result in [12], in [8] and in [13] was “binds” in each case.

For the molecule WVCSGG [synthetic peptide WVCSGG], the binding result in assay [6] and in [7] was “binds” each time.

WVCSGG [phage WVCSGG]: the binding result in assay [10] and in assay [11] was “binds” each time.
